Data set [1] can be described thus: Permeability of the compound at pH 7.4 by PAMPA. Format: ADME. As to conditions: read-out: permeability. Put shortly: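 Permeability coefficient (Pe) was measured at pH 7.4 by double-sink PAMPA.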
Background: The PAMPA barrier holds no transporters, so it reflects passive diffusion.

Data set [2] can be described thus: Distribution coefficient, log D of the compound at pH 7.4 by potentiometric titration method. Format: physicochemical. The following applies: octanol/water. The method in brief: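 log D at pH 7.4 measured by potentiometric titration on a Gemini Profiler.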
The nature of data set [3]: AUC (0 to infinity) in plasma of human HCT116 cells xenografted BALB/c mouse at 80 mg/kg, po administered as single dose by LC-MS/MS analysis. Format: ADME, organism-based. Details: dose 80 mg/kg, time infinity, route oral. Put shortly: (§1)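 Tumour-bearing mice (n = 6 per group) given one oral dose of 80 mg/kg. Blood and tumour collected into heparinized tubes at 0, 0.25, 0.5, 1, 2, 4, 8, 12 and 24 h. Plasma obtained by centrifugation at 3000 rpm for 10 min. Samples stored at -80 °C and quantified by LC-MS/MS.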
Background: A xenograft is tissue or cells of one species grown in another, often human tumour cells in immunodeficient mice.

A further data set addresses Heat shock protein HSP90 (Homo sapiens, UniProt P07900+P08238). As to the kind of experiment: Binding affinity to recombinant […] HSP90 N-terminal domain (9 to 236 residues) (unknown origin) expressed in Escherichia coli BL21 (DE3) by isothermal calorimetric method. The method in brief:
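ITC: 50 µM Hsp90 in the cell and 300 µM compound in the syringe, both in 20 mM Tris-HCl, 150 mM NaCl, pH 7.4. Nineteen injections at 180 s intervals with stirring at 1000 rpm.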
Background: ITC needs no label: the signal is the heat of the interaction.

Data set [4] addresses T1, Glucocorticoid receptor (Homo sapiens, UniProt P04150).
T1 sequence (P04150 whole entry): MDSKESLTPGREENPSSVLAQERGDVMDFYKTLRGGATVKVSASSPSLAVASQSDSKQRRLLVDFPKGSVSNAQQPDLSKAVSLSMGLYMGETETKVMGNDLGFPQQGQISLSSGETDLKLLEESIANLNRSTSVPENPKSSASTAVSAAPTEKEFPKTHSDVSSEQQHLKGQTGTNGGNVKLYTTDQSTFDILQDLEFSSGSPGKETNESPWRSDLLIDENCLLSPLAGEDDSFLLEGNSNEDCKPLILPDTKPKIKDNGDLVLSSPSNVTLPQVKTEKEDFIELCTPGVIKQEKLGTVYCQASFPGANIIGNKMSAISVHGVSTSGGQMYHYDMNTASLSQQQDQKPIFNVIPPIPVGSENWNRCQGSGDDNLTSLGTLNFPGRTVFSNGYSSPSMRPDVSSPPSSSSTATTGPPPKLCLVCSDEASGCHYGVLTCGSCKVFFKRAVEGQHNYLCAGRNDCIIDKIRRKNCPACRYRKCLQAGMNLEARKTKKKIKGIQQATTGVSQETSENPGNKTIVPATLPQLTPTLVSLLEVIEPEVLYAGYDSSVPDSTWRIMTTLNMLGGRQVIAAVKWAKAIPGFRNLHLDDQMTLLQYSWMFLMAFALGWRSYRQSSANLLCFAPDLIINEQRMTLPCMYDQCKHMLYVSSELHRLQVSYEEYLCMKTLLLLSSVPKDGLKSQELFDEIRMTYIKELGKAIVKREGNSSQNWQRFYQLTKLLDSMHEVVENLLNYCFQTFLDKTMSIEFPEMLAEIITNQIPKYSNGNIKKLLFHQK
As to the kind of experiment: Effect on glucocorticoid receptor in human HCT116 cells up to 10 uM measured after 24 hrs by Western blot analysis. Format: ADME, cell-based. Put shortly:
(§2)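 HCT116 cells treated with 0, 1, 5 or 10 µM for 24 h, or with 10 µM for 0, 4, 12, 24 or 48 h. Lysates separated by SDS-PAGE and blotted. Membranes blocked in 5% milk, primary antibodies overnight at 4 °C, HRP secondaries, chemiluminescent detection.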

Data set [5] in a line: Cmax in tumor of human HCT116 cells xenografted BALB/c mouse at 80 mg/kg, po administered as single dose by LC-MS/MS analysis. More on the design: dose 80 mg/kg, route oral. Format: ADME, organism-based, Neoplasm. Put shortly:
as §1

The target of data set [6] is T1, Glucocorticoid receptor. In words: Effect on glucocorticoid receptor in human HCT116 cells at 10 uM measured up to 48 hrs by Western blot analysis. Format: ADME, cell-based. Put shortly: as §2
Data set [7] in a line: Apparent oral clearance in plasma of human HCT116 cells xenografted BALB/c mouse at 80 mg/kg administered as single dose by LC-MS/MS analysis. Format: ADME, organism-based. The method in brief: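 Xenograft mice (n = 6 per group) received a single 80 mg/kg oral dose. Plasma and tumour were sampled over 0–24 h into heparinized tubes and analysed by LC-MS/MS.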
Data set [8] can be described thus: Stability of the compound in mouse plasma assessed as parent compound remaining at 1 uM measured after 30 mins by LC-MS/MS analysis. The following applies: read-out: Stability. Format: ADME, cell-free. Put shortly:
(§3)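 Compound diluted from 10 mM DMSO stock to 1 μM in mouse or human plasma and held at 37 °C in a water bath. Reactions were stopped with acetonitrile at 0, 10, 30, 60 and 90 min. Parent compound was quantified by LC-MS/MS as % remaining.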

Data set [9] is described as follows: Half life in mouse liver microsomes at 10 uM preincubated for 5 mins followed by NADPH addition by LC-MS/MS analysis. Format: ADME, Microsome. The method in brief:
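Compound at 10 µM preincubated 5 min at 37 °C with human or mouse liver microsomes (0.5 mg/mL) in 100 mM phosphate, pH 7.4. Reaction started with 1 mM NADPH, stopped with cold acetonitrile, centrifuged and analysed by LC-MS/MS.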

The nature of data set [10]: Stability of the compound in mouse plasma assessed as parent compound remaining at 1 uM measured after 10 mins by LC-MS/MS analysis. Format: ADME, cell-free. As to conditions: read-out: Stability. Put shortly:
as §3

The subject of a further data set is HCT-116. As to the kind of experiment: Effect on total phosphorylated CDC37 expression in human HCT116 cells at 10 uM measured up to 48 hrs by Western blot analysis. Format: ADME, cell-based. As to conditions: hct-116, 48 h. Put shortly:
as §2

For the compound `Cc1cc(C)c(S(=O)(=O)N(CC(=O)O)c2ccc(Nc3ccnc(N4CCNCC4)n3)cc2)c(C)c1`, the Papp in data set [1] came out at 104 ×10⁻⁶ cm/s. Besides, in data set [2], the logD came out at 1.93. In addition, in [3], the AUC(0-inf) turned out to be 536 µg·h/mL. Further, the Kd at Heat shock protein HSP90 came out at 630 nM. The Activity entry on Glucocorticoid receptor [4], at Glucocorticoid receptor [6] and in the data set with HCT-116 was “Non-Toxic” each time. The same compound returned a Cmax in [5] of 50000 ng/mL. Also, the CL/F in data set [7] is 3.11 mL/min/kg. Besides, in [8], the remaining at 0.5 h, 1 µM turned out to be 102%. Besides, the half-life at 10 µM in [9] was found to be 1.6 h. In addition, in [10], the remaining at 10 min, 1 µM is 100%.

One may read the logD as lipophilicity at a set pH, counting ionised and neutral species. A lower logD goes with a more hydrophilic compound. What is called AUC(0-inf) is total exposure, with the tail of the curve extrapolated. A high value points to more exposure. For orientation: Kd means the constant that tells how readily two partners part at equilibrium. The term Cmax denotes the maximum level reached in the sampled fluid or tissue. As a reminder, the CL/F is clearance divided by bioavailability, as obtained after extravascular dosing. The term half-life denotes the time in which the quantity being followed falls by half. A high value points to slow loss.
